{"source": "paper PMC12376074", "about": "(Toxicology in vitro : an international journal published in …, 2019)", "key": {"[1]": {"tested_on": "HepG2 cells", "experiment": "MTT cell viability assay", "type": "cell-based, human", "details": "read-out: IC50 on cell growth"}, "[2]": {"tested_on": "HepG2 cells", "experiment": "Caspase-3/7 activity measurement", "type": "cell-based, human", "details": "0.1 IC50, 0.5 IC50 and IC50, 48 h"}, "[3]": {"tested_on": "cleaved caspase-3", "experiment": "Western blot of cleaved caspase-3 in HepG2 cells", "type": "cell-based, human", "details": "48 h"}, "[4]": {"tested_on": "Bcl-2, Mcl-1, Bax", "experiment": "Western blot of Bcl-2 family proteins in HepG2 cells", "type": "cell-based, human", "details": "48 h"}, "[5]": {"tested_on": "phosphorylation of p38, JNK, and ERK1/2", "experiment": "Western blot of MAPK phosphorylation in HepG2 cells", "type": "cell-based, human", "details": "48 h"}, "[6]": {"experiment": "MTT cell viability assay, CYP vector cells", "type": "cell-based", "details": "human, HepG2/CYP vector cells (empty-vector control), ADQ 1.56–50 μM"}, "[7]": {"experiment": "MTT cell viability assay, CYP1A1 cells", "type": "cell-based", "details": "human, HepG2 cells overexpressing CYP1A1"}, "[8]": {"experiment": "MTT cell viability assay, CYP1A2 cells", "type": "cell-based", "details": "human, HepG2 cells overexpressing CYP1A2"}, "[9]": {"experiment": "MTT cell viability assay, CYP1B1 cells", "type": "cell-based", "details": "human, HepG2 cells overexpressing human CYP1B1"}, "[10]": {"experiment": "MTT cell viability assay, CYP2C8 cells", "type": "cell-based", "details": "human, HepG2 cells overexpressing CYP2C8, IC50, CYP2C8 overexpressing cells, ADQ 1.56–50 μM"}, "[11]": {"experiment": "MTT cell viability assay, CYP2C19 cells", "type": "cell-based", "details": "human, HepG2 cells overexpressing CYP2C19"}, "[12]": {"experiment": "MTT cell viability assay, CYP3A4 cells", "type": "cell-based", "details": "human, HepG2 cells overexpressing CYP3A4, IC50, CYP3A4 overexpressing cells"}, "[13]": {"experiment": "MTT cell viability assay, CYP3A5 cells", "type": "cell-based", "details": "human, HepG2 cells overexpressing CYP3A5"}, "[14]": {"tested_on": "HepG2 cells", "experiment": "LDH release assay", "type": "cell-based, human", "details": "48 h, concentrations above the 0.5 IC50"}, "[15]": {"details": "cited from earlier work"}, "[16]": {"tested_on": "HepG2 cells overexpressing CYP3A4", "experiment": "Toxicity of CYP inhibitor to CYP3A4 cells", "type": "cell-based, human", "details": "30 μM"}, "[17]": {"tested_on": "CYP3A4", "experiment": "Western blot of CYP3A4 expression", "type": "cell-based, human", "details": "30 μM, CYP3A4 overexpressing cells, 48 h", "how_it_was_run": "(§1)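 HepG2 cells overexpressing CYP2C8 or CYP3A4 were co-incubated 48 h with test compound, with or without 30 μM rifampicin or ketoconazole. RIPA lysates (protease inhibitors, 30 min on ice, 12,000g) were BCA-quantified, and 20–60 μg protein was run on 10% SDS-PAGE and blotted to PVDF. Blots were probed with goat polyclonal anti-CYP2C8 or mouse monoclonal anti-CYP3A4, detected by ECL, and quantified against β-actin.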"}, "[18]": {"tested_on": "HepG2 cells overexpressing CYP2C8", "experiment": "Toxicity of CYP inhibitor to CYP2C8 cells", "type": "cell-based, human", "details": "30 μM"}, "[19]": {"tested_on": "CYP2C8", "experiment": "Western blot of CYP2C8 expression", "type": "cell-based, human", "details": "30 μM, CYP2C8 overexpressing cells, 48 h", "how_it_was_run": "as §1"}}, "note": "Like-named read-outs stand apart in the source and are kept apart here."}
{"smiles": "CCN(CC)Cc1cc(Nc2ccnc3cc(Cl)ccc23)ccc1O", "note": "[ADQ, Amodiaquine]", "values": [{"measurement": "IC50", "setting": "[1]; Homo sapiens, HepG2, 48 h", "result": 17.4, "unit": "µM"}, {"measurement": "caspase-3/7 activity", "setting": "[2]", "result": "increased the activity of caspase-3/7 in a concentration-dependent manner"}, {"measurement": "expression level of cleaved caspase-3", "setting": "[3]", "result": "increase"}, {"measurement": "expression level of pro-apoptotic member Bax", "setting": "[4]", "result": "increased"}, {"measurement": "expression levels of anti-apoptotic members Bcl-2 and Mcl-1", "setting": "[4]", "result": "decreased"}, {"measurement": "phosphorylation of p38, JNK, and ERK1/2", "setting": "[5]", "result": "no change"}, {"measurement": "IC50 at 48 h", "setting": "[6]", "result": 17.1, "unit": "µM"}, {"measurement": "IC50 at 48 h", "setting": "[7]", "result": 26.4, "unit": "µM"}, {"measurement": "IC50 at 48 h", "setting": "[8]", "result": 18.7, "unit": "µM"}, {"measurement": "IC50 at 48 h", "setting": "[9]", "result": 25.7, "unit": "µM"}, {"measurement": "IC50 at 48 h", "setting": "[10]", "result": 11.7, "unit": "µM"}, {"measurement": "IC50 at 48 h", "setting": "[11]", "result": 17.3, "unit": "µM"}, {"measurement": "IC50 at 48 h", "setting": "[12]; ADQ 1.56–50 μM", "result": 14, "unit": "µM"}, {"measurement": "IC50 at 48 h", "setting": "[12]; ADQ 3.13–50 μM, no CYP inhibitor", "result": 14.8, "unit": "µM"}, {"measurement": "IC50 at 48 h", "setting": "[13]", "result": 17.1, "unit": "µM"}]}
{"smiles": "CCNCc1cc(Nc2ccnc3cc(Cl)ccc23)ccc1O", "note": "[NADQ, N-desethylamodiaquine]", "values": [{"measurement": "IC50", "setting": "[1]; HepG2 cells, 1.56–50 μM, 48 h, MTT", "result": 15, "unit": "µM"}, {"measurement": "LDH release relative to vehicle control", "setting": "[14]", "result": "> 4", "unit": "fold"}, {"measurement": "caspase-3/7 activity", "setting": "[2]", "result": "increased the activity of caspase-3/7 in a concentration-dependent manner"}, {"measurement": "expression level of cleaved caspase-3", "setting": "[3]", "result": "increase"}, {"measurement": "expression level of pro-apoptotic member Bax", "setting": "[4]", "result": "no change"}, {"measurement": "expression levels of anti-apoptotic members Bcl-2 and Mcl-1", "setting": "[4]", "result": "no change"}, {"measurement": "phosphorylation of p38, JNK, and ERK1/2", "setting": "[5]", "result": "markedly increased"}, {"measurement": "half-life (t1/2) of NADQ relative to ADQ (longer)", "setting": "[15]; after oral administration of ADQ, ref Laurent et al., 1993, Scarsi et al., 2014", "result": "20- to 50 fold"}, {"measurement": "Cmax of NADQ in vivo relative to ADQ (higher)", "setting": "[15]; in vivo, ref Lai et al., 2009", "result": "> 20", "unit": "fold"}]}
{"smiles": "CC(=O)N1CCN(c2ccc(OCC3COC(Cn4ccnc4)(c4ccc(Cl)cc4Cl)O3)cc2)CC1", "note": "(stereo not shown) [ketoconazole]", "values": [{"measurement": "toxicity of the CYP inhibitor to cells", "setting": "[16]", "result": "not toxic"}, {"measurement": "expression level of CYP3A4", "setting": "[17]", "result": "markedly reduced"}]}
{"smiles": "CO[C@H]1/C=C/O[C@@]2(C)Oc3c(C)c(O)c4c(O)c(c(/C=N/N5CCN(C)CC5)c(O)c4c3C2=O)NC(=O)/C(C)=C\\C=C\\[C@H](C)[C@H](O)[C@@H](C)[C@@H](O)[C@@H](C)[C@H](OC(C)=O)[C@@H]1C", "note": "[rifampicin]", "values": [{"measurement": "toxicity of the CYP inhibitor to cells", "setting": "[18]", "result": "not toxic"}, {"measurement": "expression level of CYP2C8", "setting": "[19]", "result": "markedly reduced"}]}
